The text below walks through data of PubChem BioAssay AID822 (SRMLSC, 2007).

The term EC50 denotes the midpoint of the concentration-response curve.

Activity calls are given as the source filed them.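 The calls were made as follows: active = half-maximal effective dose for blocking growth of human endothelial cells at most 100 µM; inactive = the rest.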 Where only a bound is given, the exact number is not on record here.

The test system of the test is HUVEC proliferation, viability ATP luminescence. As to the kind of experiment: growth suppression of umbilical vein endothelial cells – cell-based, HUVEC, ATP luminescence, dose response (AID 822).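 Also: cells exposed to compound for 72 h before the ATP read.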 The essentials:
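Assay system: HUVEC primary endothelial cells, low passage (≤12) | Doses: 0.039–20 µM, 0.2% DMSO | Incubation: 72 h compound exposure at 37 °C | Detection: CellTiter-Glo ATP luminescence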
Consider `CC(=O)Nc1ccc(S(=O)(=O)NC2=C(N3CCN(c4ccc(F)cc4)CC3)C(=O)c3ccccc3C2=O)cc1`, for which the EC50 was 2.38 µM.

`Oc1ccccc1-c1cc(-c2ccccc2Cl)[nH]n1`: the EC50 was 12.5 µM.

For the compound `O=C(c1nn2c(C(F)(F)F)cc(-c3ccco3)nc2c1Br)N1CCCc2ccccc21`, the EC50 is 14.8 µM.

For `CCOC(=O)c1sc(NC(=O)CSc2nnnn2-c2ccc(C)cc2C)nc1C`, the EC50 is 13.7 µM.

For the compound `O=C(c1ccc(F)cc1)C(CN1CCOCC1)c1ccccc1` (centres undefined), the EC50 is 5.11 µM.

With `N#Cc1nc(COc2ccc(-c3ccccc3)cc2)oc1NCCCN1CCOCC1`, the EC50 is 10.6 µM.

Regarding `CCCCN(CC)S(=O)(=O)c1ccc(C(=O)Nc2nnc(-c3ccccc3Cl)o2)cc1`, the EC50 was 3.8 µM.

Take `N#Cc1nc(-c2ccc(OCc3ccccc3Cl)cc2)oc1NCCCn1ccnc1`: the EC50 was 2.55 µM.

Take `CN1CCN(c2ccccc2NC(=O)c2ccc(-c3ccc(Cl)cc3Cl)o2)CC1`: the EC50 is 6.37 µM.

On to `CCOC(=O)c1cnc(-n2nc(C)cc2C)nc1NCc1ccc2c(c1)OCO2`, for which the EC50 was 2.34 µM.

`Nc1nc(NC(=O)c2cccc(S(=O)(=O)N3CCCCCC3)c2)nc(-c2ccccc2)n1`: the EC50 is 12.8 µM.

In the case of `CC(C)CC[n+]1ccn(C2=C([O-])c3ccccc3C(=O)/C2=N\S(=O)(=O)c2ccccc2)c1`, the EC50 is 5.38 µM.

`Cc1cc(/C=C2\C(=N)N3C(SCc4ccccc4)=NSC3=NC2=O)c(C)n1Cc1ccccc1`: the EC50 was 5.4 µM.

`COc1ccc2cc3cc(C(=O)Nc4ccc5c(c4)OCCO5)oc3nc2c1`: the concentration for a half-maximal effect (EC50) was 11.7 µM.

Regarding `CN1CCN(S(=O)(=O)c2ccc(NC(=O)Nc3cccc(Cl)c3)cc2)CC1`, the concentration giving a half-maximal response (EC50) is 6.85 µM.

`OC(C#Cc1ccccn1)c1cccs1` (centres undefined): the EC50 is 4.29 µM.

For `CC1CCc2sc3nc(N4CCN(CCO)CC4)n4ncnc4c3c2C1` (centres undefined), the concentration giving a half-maximal response (EC50) is 19.6 µM.

Take `Oc1ccc(Cl)cc1-c1cc(-c2ccco2)[nH]n1`: the EC50 is 13.7 µM.

As to `COc1ccc2nc(NC(=O)CSC3=NCCS3)sc2c1`, the EC50 is 4.95 µM.

In the case of `Cc1ccc(-c2nnc(SCC(=O)Nc3ccccc3F)o2)cc1`, the concentration giving a half-maximal response (EC50) was 19.2 µM.

Regarding `CCOC(=O)c1cnc(-n2nc(C)cc2C)nc1NCCc1ccccc1`, the EC50 was 12.7 µM.

With `CCN1CCN(c2ncc(C(=O)Nc3cc(Cl)c(OC)cc3OC)c3ccccc23)CC1`, the EC50 is 14.2 µM.

With `CCOc1cc2nc(-c3ccc(OC)c(OC)c3)nc(N3CCOCC3)c2cc1OC`, the EC50 is 5.27 µM.

On to `O=[N+]([O-])c1ccc(/C=N/Nc2nc(N3CCCC3)nc(N3CCCC3)n2)o1`, for which the 50% effective concentration (EC50) is 16.2 µM.

Turning to `COc1cccc(C(=O)c2sc(NC(C)C)nc2N)c1`, the EC50 is 16.2 µM.

For the compound `N#C/C(=C/c1ccc(N2CCCCCC2)o1)c1ccc(F)cc1`, the EC50 is 12.6 µM.

On to `Cc1ccccc1NC(=O)CSC(N)=O`, for which the EC50 was 19 µM.

For the compound `COc1ccc(Nc2nc(N3CCCC3)nc3ccccc23)c(OC)c1`, the EC50 is 12.5 µM.

On to `CCOc1ccc(Nc2oc(-c3ccc(Cl)cc3)nc2C#N)cc1`, for which the EC50 is > 10 µM (inactive).

`Cc1ccc(-c2nc3cccnc3o2)cc1NC(=O)COc1ccc(C(C)(C)C)cc1`: the EC50 was 9 µM.

On to `Cc1cc(=O)[nH]c2ccc(Cl)cc12`, for which the EC50 is > 10 µM (inactive).

Consider `O=Cc1ccc(Sc2nnc(-c3ccccc3)o2)c([N+](=O)[O-])c1`, for which the EC50 was 11.4 µM.

As to `Cc1cc(C)n(-c2nc(SCC(=O)N3CCCC3)c3c4c(sc3n2)CCCC4)n1`, the concentration for a half-maximal effect (EC50) was 19.4 µM.

On to `CCN(CC)CCn1c2ccccc2c2cnc(N)c(C#N)c21`, for which the EC50 was 15.2 µM.

As to `CCOC(=O)c1ccc(NC(=O)CCc2nc(-c3cccc(C)c3)no2)cc1`, the EC50 was 19.2 µM.

`O=C(CCC1CCCC1)c1c(O)c2ccccc2oc1=O`: the EC50 was 4.67 µM.

Turning to `CCOc1cc(C(=O)CSc2nnc(CNc3ccc(Cl)cc3)o2)ccc1NC(=O)CC`, the concentration giving a half-maximal response (EC50) was 15.7 µM.

In the case of `Cc1ccc2[nH]c3c(c2c1)CCC3=O`, the EC50 is 14.7 µM.

Regarding `COc1cc(N=c2ssnc2Cl)c(OC)cc1Cl`, the EC50 was 20.9 µM.
